In publication PMC3053052 (Neuropeptides, 2010):

Columns and labels:
[1] = target: T1, vascular NPY receptors (mainly Y1 subtype), rat testis (Rattus norvegicus, UniProt P21555); test: Competition binding; settings: 25 nM cold PYY; ^125I-PYY 10,000 cpm/100 μl (22.5 pM); rat testis sections
T1 sequence (P21555 1-382): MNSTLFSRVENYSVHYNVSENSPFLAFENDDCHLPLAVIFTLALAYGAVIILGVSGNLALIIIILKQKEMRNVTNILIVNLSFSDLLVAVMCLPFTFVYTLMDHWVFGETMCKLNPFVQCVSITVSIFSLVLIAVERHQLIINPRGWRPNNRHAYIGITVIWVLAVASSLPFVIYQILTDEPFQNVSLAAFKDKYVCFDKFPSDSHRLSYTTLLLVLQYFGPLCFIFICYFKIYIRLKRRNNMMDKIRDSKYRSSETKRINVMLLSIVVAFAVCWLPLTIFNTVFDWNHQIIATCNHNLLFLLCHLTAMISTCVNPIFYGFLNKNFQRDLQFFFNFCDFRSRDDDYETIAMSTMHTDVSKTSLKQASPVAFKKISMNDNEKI

[2] = test system: NPY receptors in seminiferous tubules; test: In vitro NPY receptor autoradiography, ^125I-PYY binding to seminiferous tubules; design: species or system rat; settings: surrounding seminiferous tubules; 22.5 pM ^125I-PYY, 2,000 Ci/mmol
Outline: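 Serial sections of rat testis incubated with 125I-PYY (10,000 cpm/100 μl, 2,000 Ci/mmol, 22.5 pM). Competition run with subtype-selective ligands, including a Y5-selective PP analogue. Rat brain served as positive control. Slides were exposed to film, and signals were matched to adjacent sections stained with H&E, anti-Factor VIII (vessels) or anti-STAR (Leydig cells). Densities were quantified by computer-assisted imaging.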

[3] = test system: STAR and TSPO; settings: systemic alcohol administration; ref Herman et al., 2006; cited from earlier work
[4] = test system: testes; settings: ref Collin et al., 1998; cited from earlier work
[5] = test system: steroidogenic acute regulatory (STAR) protein; test: Leydig cell STAR protein level after itt NPY; type: in vivo, rat; settings: Leydig cells, Western blot
Outline: (§1)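 Decapitation 1 h later. Leydig cells were isolated by collagenase dispersion and Percoll gradient, then lysed in RIPA. 25 μg protein per lane was probed with anti-STAR (1:1,500; 30-kDa form) or anti-TSPO (1:1,000). ECL signal was normalised to β-actin, as % of control.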

[6] = test system: T response to hCG; test: Plasma testosterone response to hCG after intratesticular; type: in vivo, rat
Outline: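 Jugular-cannulated adult male rats, freely moving. Test peptide 5 μg/kg itt or vehicle under isoflurane, 1 h before hCG 1 IU/kg iv. One series pretreated with GnRH antagonist […] iv 2 h before hCG. Blood drawn before and 15, 30, 60, 90 min after hCG. Plasma T measured by commercial kit (sensitivity 0.2 ng/mL), cumulative T summed. N = 5–7; mean ± SEM; ANOVA/repeated measures.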

[7] = test system: explanted GnRH neurons; settings: ref Klenke et al., 2010; cited from earlier work
[8] = test system: plasma LH; settings: ref Pierroz et al., 1999; cited from earlier work
[9] = test system: translocator protein (TSPO); test: Leydig cell TSPO level after itt NPY; type: in vivo, rat; settings: Leydig cells, Western blot
Outline: as §1

Molecule: PYY: cold PYY used to assess non-specific binding
- displacement of ^125I-PYY binding to testicular blood vessels at 25 nM [1]: Complete displacement

Molecule: ^125I-PYY: ^125I-PYY (2,000 Ci/mmol; Anawa, Wangen, Switzerland)
- ^125I-PYY binding (in words) [2]: no binding to surrounding seminiferous tubules

Molecule: CCO [alcohol]
- STAR and TSPO concentrations [3]: significantly decreased STAR and TSPO concentrations

Molecule: neuropeptide Y [NPY]
- vasoconstriction in the testes [4]: reported to cause vasoconstriction in the testes
- changes in STAR levels (in words) [5]: inconsistent and did not reach statistical significance
- T response to hCG ([6]; NPY 5 μg/kg itt 1 h before hCG 1.0 U/kg iv, at all times studied (15, 30, 60, 90 min), P<0.01 vs vehicle, N = 5-7/point (Fig. 1)): markedly (P<0.01) blunted the T response to hCG at all times studied
- basal plasma T levels ([6]; NPY 5 μg/kg itt, 1 h, vs vehicle, P<0.01, N = 5-7/point (Fig. 1)): significantly (P<0.01) decreased basal plasma T levels
- cumulative plasma T after hCG ([6]; vehicle pre-treatment, NPY 5 μg/kg itt, hCG 1 U/kg iv, cumulative T 15, 30, 60 and 90 min after hCG, mean ± SEM, N = 5-7, P<0.01 vs itt vehicle (22.20 ± 3.25)): 10.60 ± 0.98R ^a ng T/ ml
- neuronal activity of explanted GnRH neurons [7]: inhibits the neuronal activity of explanted GnRH neurons
- plasma LH levels [8]: lower plasma LH levels
- changes in TSPO levels (in words) [9]: inconsistent and did not reach statistical significance
